Experimental data taken from ChEMBL document CHEMBL1123084, “Decomposition reactions of (hydroxyalkyl) nitrosoureas and related compounds: possible relationship to carcinogenicity” (J Med Chem, 1985).

Key:
Assay type in all cases: ADME
[1] = Half life in buffer
Procedure, shortened: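 Compound was dissolved in pH 7.4 phosphate buffer (0.067 or 0.1 M) in sealed vials at 37 °C. Loss of parent was monitored by HPLC, and the first-order half-life was derived from ln concentration vs time.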

[2] = Half life in 0.01 M HClO4, pH = 3.0
Procedure, shortened: (§1)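 Compound at 0.02-0.03 M was decomposed in sealed vials at 37 °C. The pH 3.0 medium was perchloric acid; the other pH values used 0.067 M phosphate buffer (pH 5.5, 6.0, 6.5, 8.0). Loss of starting material was followed by HPLC, and half-life came from first-order ln concentration vs time plots.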

[3] = Half life in 0.067 M (D20), pH = 5.5; settings: 0.067 M (D2O); procedure, shortened: as §1
[4] = Half life in 0.067 M (D20), pH = 6.0; settings: 0.067 M (D2O); procedure, shortened: as §1
[5] = Half life in 0.067 M (D20), pH = 6.5; settings: 0.067 M (D2O); procedure, shortened: as §1
[6] = Half life in 0.067 M (D2O), pH = 7.4
[7] = Half life in 0.067 M buffer, pH = 7.4
[8] = Half life in 0.10 M (D20), pH = 7.4; settings: 0.10 M (D2O)
[9] = Half life in 0.10 M buffer, pH = 7.4
[10] = Half life in 0.067 M buffer, pH = 8; procedure, shortened: as §1

With `CC(O)CN(N=O)C(N)=O` (stereo unspecified) the half-life [1] was 15 min, the half-life [2] was 600 min and the half-life [3] was 410 min. The half-life [4] was 120 min, the half-life [5] was 26 min and the half-life [6] was 70 min. For the same compound, the half-life ([7]; 0.067 M buffer) was 14.5 min, the T1/2 ([7]; buffer) was 9.5 min and the half-life [8] was 37.2 min. The half-life [9] was 20 min and the half-life [10] was 6.5 min.
